Measurements gathered from unrelated publications.
Lines come from different studies, so protocols differ.

| Compound | species | medium | route | dose | notes | Cmax |
| --- | --- | --- | --- | --- | --- | --- |
| C#Cc1cccc(Nc2ncnc3cc(OCCOC)c(OCCOC)cc23)c1 | male Sprague-Dawley rat | plasma | oral | 12 mg/kg | single dose | 1580 ng/mL |
| COCc1nn(Cc2ccc(Cn3ccccc3=O)cc2)cc1C(=O)NCc1nccc(OC)c1C | male Sprague-Dawley rat | plasma | oral | 10 mg/kg | – | 1020 ng/mL |
| CNC(=O)c1c(C)oc2cc(Oc3ncnc4cc(OC)c(OC)cc34)ccc12 | Sprague-Dawley rat | plasma | oral | 1 mg/kg | single dose | 712 ng/mL |
| CCNC(=O)c1nc(-c2ccc3[nH]c(-c4nc(C)no4)cc3c2)c(C)[nH]1 | Sprague-Dawley rat | plasma | oral | 10 mg/kg | suspension | 2600 nM |
| N#Cc1[nH]nnc1-c1cc(Cl)cc(/C=C/c2cccc(C(F)(F)F)c2)c1 | male Sprague-Dawley rat | plasma | oral | 10 mg/kg | – | 2670 ng/mL |
| COc1ccc2c(=O)n(C)c(-c3ccccc3)nc2c1 | male Sprague-Dawley rat | plasma | intravenous | 2 mg/kg | – | 2130 ng/mL |
| COc1nc(-c2cc(C)c(N[C@@H](C)c3cc(F)cc(F)c3)nn2)ccc1-n1cnc(C)c1 | male Sprague-Dawley rat | plasma | oral | 5 mg/kg | single dose | 3240 ng/mL |
| CC(C)OC(=O)NC1CCN(Cc2cc(Cl)c3cccnc3c2O)CC1 | rat | blood | intraperitoneal | 30 mg/kg | – | 200 nM |
| O=C1N(Cc2ccccc2Cl)c2ccccc2C12NN=C(c1ccccc1)S2 (centres unmarked) | Sprague-Dawley rat | plasma | oral | 40 mg/kg | – | 1190 ng/mL |
| C=CC(=O)N1CC2CC(n3nc(-c4ccc(C(=O)Nc5ccccn5)cc4)c4c(N)ncnc43)CC2C1 (centres unmarked) | male Wistar rat | plasma | oral | 300 mg/kg | – | 6140 ng/mL |
| Cc1c(-c2ccccc2)cccc1N1C(=O)c2cc(CN[C@H](C(=O)O)C(C)O)c(OCc3cccc(C#N)c3)cc2C1=O (some centres unmarked) | Sprague-Dawley rat | plasma | oral | 50 mg/kg | – | 26 ng/mL |
| CCOC(=O)[C@@]12C[C@@H]1[C@@H](n1ccc3c(NC)nc(C#Cc4ccc(Cl)s4)nc31)[C@H](O)[C@@H]2O | male Sprague-Dawley rat | plasma | oral | 10 mg/kg | – | 192 ng/mL |
| O=C(Nc1cc(F)c(F)c(F)c1)c1ccc(F)c(S(=O)(=O)NCc2cccc(B(O)O)c2)c1 | male Sprague-Dawley rat | plasma | oral | 20 mg/kg | – | 46.3 ng/mL |
| COc1ccnc(CNC(=O)c2cn(Cc3ccc(Cn4ccccc4=O)cc3)nc2C(F)(F)F)c1F | male Sprague-Dawley rat | plasma | oral | 10 mg/kg | – | 2490 ng/mL |
| CNCc1cc(-c2ccccc2F)n(S(=O)(=O)c2cccnc2)c1 | Sprague-Dawley rat | plasma | oral | 10 mg/kg | – | 245 ng/mL |
| CCc1cc(C(=O)NC)c2nccc(N3CCc4c(cc(Cn5ccnc5)cc4-c4cn(C)nc4C(F)(F)F)C3=O)c2c1 | male Sprague-Dawley rat | plasma | oral | 50 mg/kg | single dose | 6170 ng/mL |
| COc1cc2c3c(n(CCCN4CCOCC4)c(=O)c2cc1OC)-c1cc2c(cc1C3=O)OCO2 | female Fischer 344 rat | plasma | intravenous | 12 mg/m² | single dose | 301 ng/mL |
| COCCOC(=O)C1=C(C)NC(C)=C(C(=O)OC(C)C)C1c1cccc([N+](=O)[O-])c1 (centres unmarked) | male Sprague-Dawley rat | plasma | oral | 12 mg/kg | – | 85 ng/mL |
| COc1cc(/C=C/C(=O)CC(=O)/C=C/c2ccc(O)c(OC)c2)ccc1O | male Sprague-Dawley rat | plasma | oral | 100 mg/kg | – | 5.99 ng/mL |
| CCc1nc(C(N)=O)c(Nc2ccc(N3CCC(N4CCN(C)CC4)CC3)c(OC)c2)nc1NC1CCOCC1 | male Sprague-Dawley rat | plasma | oral | 10 mg/kg | – | 341 ng/mL |
| Oc1c(Br)cc(Cl)c2cccnc12 | Sprague-Dawley rat | plasma | oral | 20 mg/kg | – | 1700 ng/mL |
| N#Cc1[nH]nnc1-c1csc(-c2ccc(Cl)cc2)n1 | male Sprague-Dawley rat | plasma | oral | 10 mg/kg | – | 5230 ng/mL |
| N#Cc1ccc(Nc2nc(N)cc(Oc3c(F)cc(-c4ccc(C#N)cc4)cc3F)n2)cc1 | Sprague-Dawley rat | plasma | oral | 5 mg/kg | – | 15.4 ng/mL |
